Assay results collected from several papers.
Lines come from different studies, so protocols differ.

Structure (SMILES)	tested on	assay	system	setting	measurement	result
COc1cc(C(=O)NC2CCN(C)CC2)c(F)cc1Nc1ncc(C(F)(F)F)c(Oc2cccc3c2C(=O)N(C)C3)n1	–	–	human, plasma	oral, 200 mg, multiple doses, once daily, patients	Vd/F	290 L
O=S(=O)(NNc1nnc(Cl)c2ccccc12)c1ccc(F)cc1	Vero	cell growth or viability, MTT	–	62.5 µg/mL	viability	88.2%
CC(C)(C)c1ccc(O)c(CN(Cc2cc(C(C)(C)C)ccc2O)C2CCC(NC(N)=O)CC2)c1 (centres unmarked)	–	–	male C57BL/6 mouse, plasma	intraperitoneal, 25 mg/kg, single dose	Cmax	3620 ng/mL
Cc1cc(Nc2cc(N3CCN(C)CC3)nc(/C=C/c3ccccc3)n2)n[nH]1	–	–	human, plasma	oral, 60 mg/m², patients	Vd/F	1710 L
COC(=O)C1CCN(C(=O)c2ccc(NCc3cnc4nc(N)nc(N)c4n3)cn2)CC1	Cytochrome P450 3A4 (CYP3A4, Homo sapiens, UniProt P08684)	enzyme activity, inhibitor, luciferase	–	10 µM	inhibition	-7.93%
Cn1cnc2c1c(=O)n(CC(=O)Nc1c(Cl)cccc1Cl)c(=O)n2C	Vero	cell growth or viability, MTT	–	500 µg/mL	viability	25.3%
CCNc1nc(Nc2ccc(F)c(Cl)c2)c2ccccc2n1	Vero	cell growth or viability, MTT	–	250 µg/mL	viability	20.6%
CCOC(=O)C1CCCN1C(=O)c1ccc(NCc2cnc3nc(N)nc(N)c3n2)cc1 (centres unmarked)	Cytochrome P450 1A2 (CYP1A2, Homo sapiens, UniProt P05177)	enzyme activity, inhibitor, luciferase	–	10 µM	inhibition	-16%
